Data: ChEMBL document CHEMBL2331102 (Bioorg Med Chem, 2013)
Converted amounts (≈) assume the structure as drawn.

What was measured:
[1] = Selectivity index, ratio of IC50 for rat L6 cells to IC50 for Trypanosoma cruzi Tulahuen TcVI extracellular trypomastigotes forms; type: toxicity, cell-based; details: read-out: Ratio IC50
How it was run: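 Ratio of the L6 myoblast cytotoxicity IC50 to the IC50 against β-galactosidase-expressing T. cruzi Tulahuen TcVI.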

Trypanosoma cruzi = test: Antitrypanosomal activity against Trypanosoma cruzi Tulahuen TcVI extracellular trypomastigotes forms transfected with beta-galactosidase gene infected in rat L6 cells assessed as inhibition of parasite growth after 4 days; type: functional, organism-based; details: L6, 96 h
How it was run: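 L6 rat skeletal myoblasts were infected with extracellular trypomastigotes of β-galactosidase-transfected T. cruzi Tulahuen TcVI. After 48 h to establish infection, compound was added and incubation continued 4 days, exposing trypomastigote and intracellular amastigote forms.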

L6 = test: Cytotoxicity against rat L6 cells after 72 hrs by Alamar Blue assay; type: cell-based; details: L6, 72 h
How it was run: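 Counter-screen for cytotoxicity in uninfected L6 rat skeletal muscle myoblasts, with IC50 recorded in µM.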

CYP3A4/5 = CYP3A4/5 (Homo sapiens, UniProt P08684+P20815); test: Inhibition of CYP3A4/5 in human liver microsomes assessed as reduction in testosterone-beta-hydroxylation; type: ADME, Microsome; details: probe testosterone
How it was run: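 CYP3A4 inhibition measured as inhibition of testosterone β-hydroxylation, reported as IC50 (µM).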

[2] = Kinetic solubility of the compound at pH 6.5 phosphate buffer by nephelometric analysis; type: physicochemical; details: read-out: Kinetic_solubility
How it was run: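 Kinetic solubility in phosphate buffer at pH 6.5, determined by nephelometry and reported in µg/mL.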

| SMILES | IC50 (Trypanosoma cruzi) [nM] | IC50 (CYP3A4/5) [nM] | solubility kinetic [2] [µg/mL] | selectivity ratio [1] | IC50 (L6) [nM] |
| --- | --- | --- | --- | --- | --- |
| Cc1noc(N2CCN(C(c3cccnc3)c3ccc(C(F)(F)F)cc3F)CC2)n1 (centres undefined) | 17 | – | – | > 100 | – |
| Cc1csc(C(=O)N2CCN(C(c3ccc(C#N)cc3)c3cccnc3)CC2)n1 (centres undefined) | 513 | – | – | > 100 | > 100000 |
| O=S(=O)(C1CCCCC1)N1CCN(C(c2ccc(Cl)cc2)c2cccnc2)CC1 (centres undefined) | 10 | – | – | > 100 | – |
| N#Cc1ccc(C(c2cccnc2)N2CCN(C(=O)C3CC3)CC2)cc1 (centres undefined) | 281 | – | – | > 100 | > 100000 |
| CC(C)c1ccc(S(=O)(=O)N2CCN(C(c3ccc(Cl)cc3)c3cccnc3)CC2)cc1 (centres undefined) | 12 | – | – | > 100 | – |
| CC(C)(C)C(=O)N1CCN(C(c2ccc(C(F)(F)F)cc2)c2cccnc2)CC1 (centres undefined) | 30 | 2300 | 12.5 (≈ 30.8 µM) | > 100 | – |
| CC(C)(C)C(=O)N1CCN(C(c2cncnc2)c2ccc(Cl)cc2F)CC1 (centres undefined) | 81 | 7000 | 25 (≈ 64 µM) | > 100 | > 100000 |
| N#Cc1ccc(C(c2cccnc2)N2CCN(c3nccs3)CC2)cc1 (centres undefined) | 50 | – | – | > 100 | > 100000 |
| COc1ccccc1N1CCN(C(c2ccc(C(F)(F)F)cc2)c2cnccn2)CC1 (centres undefined) | 240 | 25000 | 3.1 (≈ 7.24 µM) | > 100 | – |
| CC(C)S(=O)(=O)N1CCN(C(c2ccc(Cl)cc2)c2cccnc2)CC1 (centres undefined) | 28 | 810 | 12.5 (≈ 31.7 µM) | > 100 | > 100000 |
| N#Cc1ccc(C(c2cccnc2)N2CCN(C(=O)NC3CC3)CC2)cc1 (centres undefined) | > 1000 | – | – | > 100 | > 100000 |
| CC(C)Oc1ccc(C(c2cccnc2)N2CCN(C(=O)C(C)C)CC2)cc1 (centres undefined) | 35 | – | – | > 100 | > 100000 |
| COc1ccccc1N1CCN(C(c2ccc(OC(C)C)cc2)c2cccnc2)CC1 (centres undefined) | 28 | – | – | > 100 | – |
| CS(=O)(=O)N1CCN(C(c2ccc(Cl)cc2)c2cccnc2)CC1 (centres undefined) | 110 | 3600 | 12.5 (≈ 34.2 µM) | > 100 | > 100000 |
| CS(=O)(=O)N1CCN(C(c2ccc(C#N)cc2)c2cccnc2)CC1 (centres undefined) | 365 | – | – | > 100 | > 100000 |
| CC(C)c1ccc(S(=O)(=O)N2CCN(C(c3cncnc3)c3ccc(Cl)cc3F)CC2)cc1 (centres undefined) | 18 | – | – | > 100 | > 100000 |

| SMILES | IC50 (Trypanosoma cruzi) [nM] | IC50 (CYP3A4/5) [nM] | solubility kinetic [2] [µg/mL] | selectivity ratio [1] | IC50 (L6) [nM] |
| --- | --- | --- | --- | --- | --- |
| CS(=O)(=O)N1CCN(C(c2ccc(Cl)cc2)c2cncnc2)CC1 (centres undefined) | 880 | – | – | > 100 | > 100000 |
| CC(C)(C)OC(=O)N1CCN(C(c2cncnc2)c2ccc(Cl)cc2F)CC1 (centres undefined) | 24 | 2900 | 12.5 (≈ 30.7 µM) | > 100 | – |
| CC(C)(C)OC(=O)N1CCN(C(c2ccc(C(F)(F)F)cc2)c2cccnc2)CC1 (centres undefined) | 17 | – | – | > 100 | – |
| O=C(Oc1ccccc1)N1CCN(C(c2ccc(Cl)cc2)c2cccnc2)CC1 (centres undefined) | 8 | – | – | > 100 | – |
| CS(=O)(=O)N1CCN(C(c2cncnc2)c2ccc(C(F)(F)F)cc2F)CC1 (centres undefined) | 25 | 5600 | 25 (≈ 59.7 µM) | > 100 | > 100000 |
| CS(=O)(=O)N1CCN(C(c2ccc(C(F)(F)F)cc2)c2cncnc2)CC1 (centres undefined) | 769 | – | – | > 100 | > 100000 |
| O=C(Cn1ccnc1[N+](=O)[O-])NCc1ccccc1 [BENZNIDAZOLE] | 1150 | – | – | – | > 100000 |
| O=S(=O)(c1ccc(Cl)cc1)N1CCN(C(c2ccc(Cl)cc2)c2cccnc2)CC1 (centres undefined) | 24 | – | – | > 100 | – |
| CC(C)(C)NC(=O)N1CCN(C(c2cncnc2)c2ccc(Cl)cc2F)CC1 (centres undefined) | 54 | 6900 | 50 (≈ 123 µM) | > 100 | > 100000 |
| O=C(Oc1ccccc1)N1CCN(C(c2cccnc2)c2ccc(Cl)cc2F)CC1 (centres undefined) | 5 | – | – | > 100 | – |
| CC(C)(C)C(=O)N1CCN(C(c2ccc(C#N)cc2)c2cccnc2)CC1 (centres undefined) | 254 | – | – | > 100 | > 100000 |
| CS(=O)(=O)N1CCN(C(c2ccc(C(F)(F)F)cc2)c2cccnc2)CC1 (centres undefined) | 77 | – | – | > 100 | > 100000 |
| CS(=O)(=O)N1CCN(C(c2cccnc2)c2ccc(C(F)(F)F)cc2F)CC1 (centres undefined) | 28 | 1000 | 25 (≈ 59.9 µM) | > 100 | – |
| O=C(C1CC1)N1CCN(C(c2cncnc2)c2ccc(Cl)cc2F)CC1 (centres undefined) | 171 | – | – | > 100 | > 100000 |
| O=C(NC1CC1)N1CCN(C(c2ccc(C(F)(F)F)cc2)c2cccnc2)CC1 (centres undefined) | > 1000 | – | – | > 100 | > 100000 |
| O=C(Nc1ccc(Cl)cc1)N1CCN(C(c2ccc(Cl)cc2)c2cncnc2)CC1 (centres undefined) | 22 | – | – | > 100 | – |

Continued, in another order:

| IC50 (Trypanosoma cruzi) [nM] | IC50 (CYP3A4/5) [nM] | solubility kinetic [2] [µg/mL] | SMILES | selectivity ratio [1] | IC50 (L6) [nM] |
| --- | --- | --- | --- | --- | --- |
| 240 | 7400 | > 100 | CC(=O)N1CCN(C(c2ccc(Cl)cc2)c2cccnc2)CC1 (centres undefined) | > 100 | > 100000 |
| 26 | – | – | Fc1cc(Cl)ccc1C(c1cccnc1)N1CCN(c2ncccn2)CC1 (centres undefined) | > 100 | – |
| 20 | 1900 | 3.1 (≈ 7.64 µM) | CC(C)(C)OC(=O)N1CCN(C(c2cccnc2)c2ccc(Cl)cc2F)CC1 (centres undefined) | > 100 | – |
| 20 | – | – | COc1ccccc1N1CCN(C(c2ccc(Cl)cc2)c2cccnc2)CC1 (centres undefined) | > 100 | – |
| 8 | 600 | < 1.6 | O=S(=O)(c1ccccc1)N1CCN(C(c2cccnc2)c2ccc(Cl)cc2F)CC1 (centres undefined) | > 100 | 42000 |
| 10 | 300 | 3.1 (≈ 6.73 µM) | O=C(Nc1ccc(Cl)cc1)N1CCN(C(c2cncnc2)c2ccc(Cl)cc2F)CC1 (centres undefined) | > 100 | – |
| 68 | – | – | O=C(c1ccccc1)N1CCN(C(c2ccc(Cl)cc2)c2cccnc2)CC1 (centres undefined) | > 100 | – |
| 9 | – | – | O=C(Nc1ccccc1)N1CCN(C(c2ccc(Cl)cc2)c2cccnc2)CC1 (centres undefined) | > 100 | – |
| 6 | – | – | O=C(Nc1ccccc1)N1CCN(C(c2cccnc2)c2ccc(Cl)cc2F)CC1 (centres undefined) | > 100 | – |
| 28 | 3900 | 6.3 (≈ 15.1 µM) | O=C(C1CCCCC1)N1CCN(C(c2cccnc2)c2ccc(Cl)cc2F)CC1 (centres undefined) | > 100 | – |
| 24 | 3900 | 12.5 (≈ 29.5 µM) | CC(C)(C)C(=O)N1CCN(C(c2cccnc2)c2ccc(C(F)(F)F)cc2F)CC1 (centres undefined) | > 100 | – |
| 70 | – | – | O=C(c1ccccc1)N1CCN(C(c2cccnc2)c2ccc(Cl)cc2F)CC1 (centres undefined) | > 100 | – |
| 120 | – | – | CN(C)C(=O)N1CCN(C(c2ccc(Cl)cc2)c2cccnc2)CC1 (centres undefined) | > 100 | > 100000 |
| 18 | – | – | Fc1cc(Cl)ccc1C(c1cccnc1)N1CCN(c2ccccc2)CC1 (centres undefined) | > 100 | – |
| 9 | 1900 | < 1.6 | O=S(=O)(c1ccccc1)N1CCN(C(c2ccc(Cl)cc2)c2cccnc2)CC1 (centres undefined) | > 100 | – |
| 34 | – | – | Clc1ccc(C(c2cccnc2)N2CCN(c3ccccc3)CC2)cc1 (centres undefined) | > 100 | – |
| 78 | – | – | Fc1cc(Cl)ccc1C(c1cncnc1)N1CCN(c2ccccc2)CC1 (centres undefined) | > 100 | – |
| 19 | 1000 | 12.5 (≈ 32.1 µM) | CC(C)(C)C(=O)N1CCN(C(c2cccnc2)c2ccc(Cl)cc2F)CC1 (centres undefined) | > 100 | – |
| 65 | – | – | COc1ccccc1N1CCN(C(c2cncnc2)c2ccc(Cl)cc2F)CC1 (centres undefined) | > 100 | – |
| 26 | 1800 | 50 (≈ 134 µM) | O=C(C1CC1)N1CCN(C(c2cccnc2)c2ccc(Cl)cc2F)CC1 (centres undefined) | > 100 | > 100000 |
| 36 | 2800 | 50 (≈ 116 µM) | Cc1csc(C(=O)N2CCN(C(c3cccnc3)c3ccc(Cl)cc3F)CC2)n1 (centres undefined) | > 100 | 93000 |
| 7 | – | – | CC(C)c1ccc(NC(=O)N2CCN(C(c3cncnc3)c3ccc(Cl)cc3F)CC2)cc1 (centres undefined) | > 100 | – |
